Experimental data published in ChEMBL document CHEMBL1142879, “Synthesis and biological evaluation of dialkylsubstituted maleic anhydrides as novel inhibitors of Cdc25 dual specificity phosphatases” (Eur J Med Chem, 2007).

Key:
[1] = Inhibition of horse liver alkaline phosphatase; design: species or system Equus caballus
Outline: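 Phosphatase activity was read with p-nitrophenyl phosphate as substrate, following a previously described method.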

[2] = target: T1, M-phase inducer phosphatase 3 (Homo sapiens, UniProt P30307); assay: Inhibition of human GST-Cdc25C expressed in Escherichia coli BL21(DE3)
T1 sequence (P30307 whole entry): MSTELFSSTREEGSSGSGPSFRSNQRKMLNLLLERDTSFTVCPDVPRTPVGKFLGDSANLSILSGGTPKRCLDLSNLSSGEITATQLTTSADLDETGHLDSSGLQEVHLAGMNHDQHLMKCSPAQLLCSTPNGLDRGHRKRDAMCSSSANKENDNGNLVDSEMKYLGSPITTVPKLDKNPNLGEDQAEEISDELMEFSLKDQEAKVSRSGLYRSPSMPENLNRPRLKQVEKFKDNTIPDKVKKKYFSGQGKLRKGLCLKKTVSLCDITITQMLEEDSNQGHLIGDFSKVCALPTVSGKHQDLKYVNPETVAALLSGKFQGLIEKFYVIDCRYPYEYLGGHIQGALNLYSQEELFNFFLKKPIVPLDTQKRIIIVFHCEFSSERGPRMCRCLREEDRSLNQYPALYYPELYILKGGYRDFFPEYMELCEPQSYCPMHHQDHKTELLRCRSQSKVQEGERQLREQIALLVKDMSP
Outline: (§1)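 GST fusion proteins (full-length Cdc25A and Cdc25C; Cdc25B catalytic domain) were expressed in E. coli grown with ampicillin and induced with IPTG at OD600 0.4–0.6 for 5 h. They were purified on glutathione-agarose. Activity was measured with p-nitrophenyl phosphate as substrate across a range of inhibitor concentrations. IC50 is the mean ± SD of at least two independent experiments, each with four determinations per concentration.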

[3] = target: T2, M-phase inducer phosphatase 1 (Homo sapiens, UniProt P30304); assay: Inhibition of human GST-Cdc25A expressed in Escherichia coli BL21(DE3); outline: as §1
T2 sequence (P30304 whole entry): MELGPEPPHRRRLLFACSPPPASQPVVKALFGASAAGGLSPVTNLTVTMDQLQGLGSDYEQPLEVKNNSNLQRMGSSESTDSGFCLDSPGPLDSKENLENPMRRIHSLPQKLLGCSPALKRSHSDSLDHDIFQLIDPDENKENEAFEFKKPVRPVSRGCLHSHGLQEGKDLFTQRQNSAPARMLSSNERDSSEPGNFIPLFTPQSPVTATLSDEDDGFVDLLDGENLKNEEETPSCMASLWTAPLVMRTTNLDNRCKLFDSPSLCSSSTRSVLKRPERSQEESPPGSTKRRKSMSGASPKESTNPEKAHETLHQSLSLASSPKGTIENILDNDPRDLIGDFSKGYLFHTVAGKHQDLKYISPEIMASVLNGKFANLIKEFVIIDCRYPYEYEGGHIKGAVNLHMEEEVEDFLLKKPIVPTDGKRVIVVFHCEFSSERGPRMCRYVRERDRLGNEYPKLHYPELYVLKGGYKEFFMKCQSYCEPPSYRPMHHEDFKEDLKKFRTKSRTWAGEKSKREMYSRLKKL

[4] = target: T3, M-phase inducer phosphatase 2 (Homo sapiens, UniProt P30305); assay: Inhibition of human GST-Cdc25B expressed in Escherichia coli BL21(DE3); outline: as §1
T3 sequence (P30305 whole entry): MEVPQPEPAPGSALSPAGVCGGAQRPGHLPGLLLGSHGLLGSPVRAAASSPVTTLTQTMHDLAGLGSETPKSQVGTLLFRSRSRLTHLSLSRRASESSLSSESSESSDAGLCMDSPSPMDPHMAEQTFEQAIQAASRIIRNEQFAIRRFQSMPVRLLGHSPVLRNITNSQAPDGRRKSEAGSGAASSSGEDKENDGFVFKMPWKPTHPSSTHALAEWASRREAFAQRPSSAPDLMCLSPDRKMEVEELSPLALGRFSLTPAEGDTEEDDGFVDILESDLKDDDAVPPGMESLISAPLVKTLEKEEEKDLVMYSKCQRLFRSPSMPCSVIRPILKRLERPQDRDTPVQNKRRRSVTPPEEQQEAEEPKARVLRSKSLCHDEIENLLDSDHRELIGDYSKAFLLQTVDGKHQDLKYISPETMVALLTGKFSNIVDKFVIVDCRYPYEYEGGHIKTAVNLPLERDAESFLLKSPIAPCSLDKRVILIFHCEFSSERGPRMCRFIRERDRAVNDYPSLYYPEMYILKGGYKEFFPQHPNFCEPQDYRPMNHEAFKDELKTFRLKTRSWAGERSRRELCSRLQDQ

Row | Structure (SMILES) | IC50 [1] | IC50 [2] | IC50 [3] | IC50 [4]
1 | CCCCCCCCC1=C(CCC(=O)O)C(=O)OC1=O | > 100 µM | > 100 µM | > 100 µM | > 100 µM
2 | CCCCCCCCCCCCCC1=C(CCC(=O)O)C(=O)OC1=O | > 100 µM | 5.7 µM | 8.1 µM | 8.7 µM
3 | CCCCCCCC/C=C\CCCCCCCC1=C(CCC(=O)O)C(=O)OC1=O | > 100 µM | 8.8 µM | 4.5 µM | 6.7 µM
4 | CCCCCCCCCC1=C(CCC(=O)O)C(=O)OC1=O | > 100 µM | > 100 µM | > 100 µM | > 100 µM

Further lines, results first:

Row | IC50 [1] | IC50 [2] | IC50 [3] | IC50 [4] | Structure (SMILES)
5 | > 100 µM | > 100 µM | > 100 µM | > 100 µM | CCCCCCC1=C(CCC(=O)O)C(=O)OC1=O
6 | > 100 µM | 53.9 µM | 44.4 µM | 55.2 µM | CCCCCCCCCCC1=C(CCC(=O)O)C(=O)OC1=O
7 | > 100 µM | 12.6 µM | 6.3 µM | 11.6 µM | CCCCCCCCCCCCCCC1=C(CCC(=O)O)C(=O)OC1=O
8 | > 100 µM | – | – | – | CCCCCCCCCCCCCCCCCC1=C(CCC(=O)O)C(=O)OC1=O
9 | > 100 µM | > 100 µM | 44.3 µM | 47.7 µM | CCCCCCCCCCCC1=C(CCC(=O)O)C(=O)OC1=O
10 | > 100 µM | 8.6 µM | 4.7 µM | 7.6 µM | CCCCCCCCCCCCCCCC1=C(CCC(=O)O)C(=O)OC1=O
